# Published values from different studies.
# Each line is one published result; the experiments were not run side by side.
# rep papain-like protease: Replicase polyprotein 1ab, papain-like protease (rep, Porcine epidemic diarrhea virus, UniProt P0C6Y4)
# rep main protease: Replicase polyprotein 1ab, main protease (rep, Porcine epidemic diarrhea virus, UniProt P0C6Y4)
# PTGS1: Prostaglandin G/H synthase 1 (PTGS1, Ovis aries, UniProt P05979)
# MAP2K2: Dual specificity mitogen-activated protein kinase kinase 2 (MAP2K2, Homo sapiens, UniProt P36507)
# IPMK: Inositol polyphosphate multikinase (IPMK, Homo sapiens, UniProt Q8NFU5)
Compound,target,effect on,action,technique,IC50 [µM]
O=C(NCc1cc(O)c(O)c(Br)c1)c1ccc(Cl)c(F)c1,rep papain-like protease,enzyme activity,inhibitor,FRET,7.22
O=C1Nc2ccc(I)cc2/C1=C/c1cc(Br)c(O)c(Br)c1,"Mitogen-activated protein kinase kinase kinase 20 (MAP3K20, Homo sapiens, UniProt Q9NYL2)",enzyme activity,inhibitor,,1.13
O=C(NCc1cc(O)c(O)c(Br)c1)c1nccs1,rep main protease,enzyme activity,inhibitor,FRET,2.52
Cc1ccc(S(=O)(=O)[N](Nc2ccc([N+](=O)[O-])cc2[N+](=O)[O-])[Sn]([Cl])[Cl])cc1,PTGS1,enzyme activity,inhibitor,,45.9
NS(=O)(=O)c1ccc(-n2nc(C(=O)NN3C(=O)CCC3=O)cc2-c2ccccc2)cc1,PTGS1,enzyme activity,inhibitor,,7.57
CC(=O)Oc1cccc(C(=O)NCc2cc(O)c(O)c(Br)c2)c1C,rep papain-like protease,enzyme activity,inhibitor,FRET,2.76
CC(=NNC(=O)c1cc(-c2ccccc2)n(-c2ccc(S(N)(=O)=O)cc2)n1)c1ccc(C)cc1,PTGS1,enzyme activity,inhibitor,,3.32
C=CC(=O)N1CCC([C@@H]2CCNc3c(C(N)=O)c(-c4ccc(Oc5ccccc5)cc4)nn32)CC1,MAP2K2,enzyme activity,inhibitor,,0.133
O=C(NCc1cc(O)c(O)c(Br)c1)c1cccc(C(F)(F)F)c1,rep papain-like protease,enzyme activity,inhibitor,FRET,1.95
CC(C)N(CCC(=O)c1ccc2ccccc2c1)Cc1ccccc1,"Aldehyde dehydrogenase, dimeric NADP-preferring (ALDH3A1, Homo sapiens, UniProt P30838)",enzyme activity,inhibitor,fluorescence,< 10
COc1cccc(CNc2nc(NC3CCN(Cc4ccccc4)CC3)c3nc[nH]c3n2)c1,IPMK,enzyme activity,inhibitor,,2
COc1cc(CNC(=O)c2ccccc2C)cc(Br)c1OC,rep main protease,enzyme activity,inhibitor,FRET,6.79
COCCNc1nc(NCc2cccc(-c3ccc(OC)cc3)c2)nc2[nH]cnc12,IPMK,enzyme activity,inhibitor,,38
C=CC(=O)N1CCC(CNc2ncnc(N)c2-c2ccc(Oc3ccccc3)cc2)CC1,MAP2K2,enzyme activity,inhibitor,,> 5
COc1cc(NC(=O)c2cnn(-c3ccc([N+](=O)[O-])cc3)c2C(F)(F)F)cc(OC)c1OC,PTGS1,enzyme activity,inhibitor,,4.51
NS(=O)(=O)c1ccc(-n2nc(-c3nnc(S)o3)cc2-c2ccccc2)cc1,PTGS1,enzyme activity,inhibitor,,7.78
COc1ccc(C(=O)NCc2cc(O)c(O)c(Br)c2)cc1,rep papain-like protease,enzyme activity,inhibitor,FRET,2.46
NS(=O)(=O)c1ccc(-n2nc(C(=O)NN=Cc3cccnc3)cc2-c2ccccc2)cc1,PTGS1,enzyme activity,inhibitor,,8.94
C=C1CC/C=C(\C)CC[C@@H]2[C@@H]1CC2(C)C,"Transient receptor potential cation channel subfamily V member 1, non-phosphorylated (TRPV1, Homo sapiens, UniProt Q8NER1)",ion current,,patch clamp,0.587
